GSTO1 inh – GSTO1 inhibition, counter-screen for RBBP9 inhibitors. actives 1.1% (n = 300,000). P78417. inhibition, % at 5.96 µM. recombinant GSTO1, activity-based probe fluorescence polarization;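 active = inhibition above the campaign mean inhibition plus 3 SD, cut at about 35% in these data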
Target sequence (P78417 whole entry, looked up): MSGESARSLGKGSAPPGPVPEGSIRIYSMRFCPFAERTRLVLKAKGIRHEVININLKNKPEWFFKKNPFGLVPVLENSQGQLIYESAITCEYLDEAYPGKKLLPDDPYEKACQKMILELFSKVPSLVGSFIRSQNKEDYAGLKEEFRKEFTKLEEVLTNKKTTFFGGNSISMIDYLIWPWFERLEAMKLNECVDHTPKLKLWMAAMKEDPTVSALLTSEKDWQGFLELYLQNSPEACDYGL
HKDC1 inhibitor – HKDC1 (human) hexokinase inhibition. recombinant HKDC1, G6PDH/diaphorase resazurin coupled fluorescence. inhibition, % at 20 µM. Q2TB90. AID 493160. actives 0.16% (n = 340,000);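 active = inhibition above about 35% when tested at 20 µM, limit read from the data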
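Assay system: recombinant HKDC1 hexokinase; detection: coupled resazurin fluorescence, excitation 525 nm, emission 613 nm; benchmarks: DMSO-plus-enzyme-mix negative control, buffer-substituted positive control; compound dosing: single 20 µM dose; schedule: 90 min at room temperature in dark; also added: glucose plus 1 mM ATP as hexokinase substrates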
TDP2 inh – blocks human TDP2 phosphodiesterase activity | O95551 | recombinant TDP2, T5PNP hydrolysis, p-nitrophenol absorbance 415 nm | inhibition, % at 12.8 µM | actives 0.34% (n = 370,000) | AID 720702;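 active = inhibition above the mean of all tested compounds plus 3 SD, set per campaign, cut at about 25% in these data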
Target sequence (O95551 whole entry, looked up): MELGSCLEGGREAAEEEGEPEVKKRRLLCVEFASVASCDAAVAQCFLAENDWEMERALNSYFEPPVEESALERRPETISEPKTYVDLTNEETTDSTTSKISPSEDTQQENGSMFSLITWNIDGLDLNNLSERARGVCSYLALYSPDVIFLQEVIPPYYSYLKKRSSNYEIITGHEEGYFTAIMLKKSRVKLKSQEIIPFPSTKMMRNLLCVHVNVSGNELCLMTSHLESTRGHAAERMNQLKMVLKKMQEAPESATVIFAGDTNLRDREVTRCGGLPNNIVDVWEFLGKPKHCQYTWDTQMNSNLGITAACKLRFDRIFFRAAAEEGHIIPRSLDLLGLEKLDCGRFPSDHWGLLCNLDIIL
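System – recombinant human TDP2 · Quantity – TDP2 enzyme at 120 nM final · Doses – single concentration, 12.8 µM nominal, with 1% DMSO · Incubation – 2 h at 37 °C · Measured by – epi absorbance of p-nitrophenol freed from T5PNP by hydrolysis · Read-out – % inhibition relative to enzyme-containing and enzyme-free wells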
PAD4 inh – inhibitors of human PAD4; recombinant PAD4, RCA probe fluorescence polarization; Q9UM07; actives 0.41% (n = 330,000); AID 485272; inhibition, % at 6.36 µM;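 active = percent inhibition above a cutoff equal to the mean of all tested compounds plus 3 SD, cut at about 15% in these data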
UCH37 inh – human UCH37 deubiquitinating enzyme inhibition; Q9Y5K5; purified proteasome/UCH37, Ub-AMC cleavage fluorescence; inhibition, % (no concentration beside the values); actives 0.33% (n = 330,000); AID 588478;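 active = mean inhibition over replicate wells above about 20%, limit read from the data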
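System: Proteasome-associated human UCH37 deubiquitinase; Input: 0.15 nM proteasome in added enzyme buffer; Also added: Ub-AMC substrate from 1 µM stock; Incubation: 30 min compound-proteasome preincubation then 25 min substrate reaction, room temperature; Detection: fluorescence, ex 355 nm, em 460 nm; Read-out: % inhibition of Ub-AMC cleavage fluorescence; Benchmarks: no-proteasome and no-compound wells.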
CTSL1 counter – cathepsin L1 inhibition, PFM18AAP counter-screen. actives 0.49% (n = 300,000). recombinant F. hepatica cathepsin L1, Z-Leu-Arg-MCA fluorescence. AID 1906. inhibition, % at 5.96 µM;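 active = inhibition above the mean of all tested compounds plus 3 SD, set per screening campaign, cut at about 17% in these data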
Hits are given with their value. A selection: hits, their analogues and other compounds. The true share with any hit is near 1.6%.

How did Oc1ccc2ccccc2c1C=Nn1c(-c2n[nH]c3c2CCC3)n[nH]c1=S do in these assays?
TDP2 inh: inactive

Results for O=C(CNC(=O)c1ccccc1F)OC(C(=O)Nc1cc(C(F)(F)F)ccc1Cl)c1ccccc1 (centres undefined) ?
GSTO1 inh: inactive; HKDC1 inhibitor: inactive; TDP2 inh: inactive; PAD4 inh: inactive; UCH37 inh: inactive; CTSL1 counter: 25

What do the screens show for `Cc1ccc(C(C[N+](=O)[O-])c2c(-c3ccccc3O)[nH][nH]c2=O)cc1` (centres undefined)?
GSTO1 inh: 35; HKDC1 inhibitor: inactive; TDP2 inh: inactive; PAD4 inh: inactive; UCH37 inh: inactive; CTSL1 counter: inactive

What do the screens show for `C/C(=N\Nc1ccc(C)c(Cl)c1)c1cccnc1`?
GSTO1 inh: inactive; HKDC1 inhibitor: inactive; TDP2 inh: inactive; PAD4 inh: inactive; CTSL1 counter: inactive

What do the screens show for `COCCCNC(=O)/C(C#N)=C/c1ccc(OCC(=O)O)c(OC)c1`?
GSTO1 inh: 41; HKDC1 inhibitor: inactive; TDP2 inh: inactive; PAD4 inh: inactive; UCH37 inh: inactive; CTSL1 counter: inactive

How did COc1ccc2ccccc2c1C(=O)/C=C\c1ccoc1 do in these assays?
GSTO1 inh: inactive; HKDC1 inhibitor: inactive; TDP2 inh: inactive; PAD4 inh: inactive; UCH37 inh: inactive; CTSL1 counter: 23

What do the screens show for `O=C(CN1CCCC1)Nc1c(C(=O)C2CC2)oc2ccccc12`?
GSTO1 inh: inactive; HKDC1 inhibitor: inactive; TDP2 inh: inactive; PAD4 inh: inactive; UCH37 inh: inactive; CTSL1 counter: inactive

How did CCc1ccccc1NC(=O)CSc1nnc([C@H](CCSC)NC(=O)OC(C)(C)C)o1 do in these assays?
GSTO1 inh: inactive; HKDC1 inhibitor: inactive; TDP2 inh: inactive; PAD4 inh: inactive; UCH37 inh: inactive; CTSL1 counter: 54

What do the screens show for `CNC(=S)NN=Cc1c(C)cccc1Cl`?
UCH37 inh: inactive

What do the screens show for `O=C(Nc1ccc2nc(-c3ccco3)c(-c3ccco3)nc2c1)N1CCCCCC1`?
GSTO1 inh: 60; HKDC1 inhibitor: 45; PAD4 inh: inactive; UCH37 inh: inactive; CTSL1 counter: inactive

What do the screens show for `CC(C)Nc1nc(C#N)nc(NC(C)C)n1`?
GSTO1 inh: inactive; HKDC1 inhibitor: inactive; TDP2 inh: inactive; PAD4 inh: inactive; UCH37 inh: inactive; CTSL1 counter: 57

What do the screens show for `CC(C)c1ccc(N2C(=O)C(Cl)=C(N3CCOCC3)C2=O)cc1`?
GSTO1 inh: inactive; HKDC1 inhibitor: inactive; TDP2 inh: inactive; PAD4 inh: inactive; UCH37 inh: inactive; CTSL1 counter: inactive

How did Cc1cc(NN=Cc2ccccc2[N+](=O)[O-])nc(-n2nc(C)cc2C)n1 do in these assays?
UCH37 inh: inactive

How did NC(=S)N=Nc1c(O)[nH]c2c(Br)cc(Br)cc12 do in these assays?
GSTO1 inh: 39; HKDC1 inhibitor: inactive; TDP2 inh: inactive; PAD4 inh: inactive; UCH37 inh: inactive; CTSL1 counter: inactive

What do the screens show for `Cc1ncc(CO)c(C=NNC(=O)c2ccoc2C)c1O`?
UCH37 inh: inactive

What do the screens show for `COc1ccc(S(=O)(=O)/N=C2/C=CC(=O)C(C)=C2C)cc1`?
GSTO1 inh: inactive; HKDC1 inhibitor: 52; PAD4 inh: inactive; CTSL1 counter: inactive

Results for CCN(CC)c1ccc(N)cc1 ?
HKDC1 inhibitor: inactive; PAD4 inh: inactive

How did CNc1nc2cc([N+](=O)[O-])c([N+](=O)[O-])cc2nc1NC do in these assays?
GSTO1 inh: inactive; HKDC1 inhibitor: inactive; TDP2 inh: inactive; PAD4 inh: inactive; UCH37 inh: 41; CTSL1 counter: inactive

How did Cc1ccc(C=Nn2c(COc3ccccc3)n[nH]c2=S)cc1 do in these assays?
UCH37 inh: inactive

Results for Clc1cc(Br)ccc1OCCOCCN1CCOCC1 ?
GSTO1 inh: inactive; HKDC1 inhibitor: inactive; TDP2 inh: inactive; PAD4 inh: inactive; UCH37 inh: 29.3; CTSL1 counter: inactive

Results for Cc1ccc(-c2c3c(nc4sc(C(N)=O)c(N)c24)CCCC3)o1 ?
GSTO1 inh: inactive; HKDC1 inhibitor: inactive; TDP2 inh: inactive; PAD4 inh: inactive; UCH37 inh: inactive; CTSL1 counter: 38

What do the screens show for `COc1ccc(CNC(=O)C2(CC3CC(c4ccccc4)=NO3)CCN(C(=O)C3CCCC3)CC2)cc1` (centres undefined)?
GSTO1 inh: inactive; HKDC1 inhibitor: inactive; TDP2 inh: inactive; PAD4 inh: inactive; UCH37 inh: 30; CTSL1 counter: inactive

What do the screens show for `O=[N+]([O-])c1ccc(O)c(C=Nn2c(CO)nc3ccccc32)c1`?
UCH37 inh: inactive

How did CCC1(CC)NC(=O)NC1=O do in these assays?
GSTO1 inh: inactive; HKDC1 inhibitor: inactive; TDP2 inh: inactive; PAD4 inh: inactive; UCH37 inh: 32; CTSL1 counter: inactive

What do the screens show for `COc1ccc(C=NOCc2ccc(Br)cc2)c(OC)c1`?
UCH37 inh: inactive

Results for CC(C)(C)c1cc(C=NNC(=O)C[n+]2ccccc2)cc(C(C)(C)C)c1O ?
UCH37 inh: inactive

What do the screens show for `COc1ccc(NN=C2CCCCC2=O)cc1`?
UCH37 inh: inactive

Results for CCCOc1ccc(NC(=O)C2CC(=O)N/C(=N/N=C(C)CCc3ccc4c(c3)OCO4)S2)cc1 (centres undefined) ?
UCH37 inh: inactive

How did COc1cc(C2Nc3cccc4cccc(c34)N2)ccc1OC(C)=O do in these assays?
GSTO1 inh: 53.5; HKDC1 inhibitor: inactive; PAD4 inh: inactive; UCH37 inh: inactive; CTSL1 counter: inactive

What do the screens show for `CCNC(=S)NS(=O)(=O)c1ccc(CC)cc1`?
GSTO1 inh: inactive; HKDC1 inhibitor: inactive; TDP2 inh: inactive; PAD4 inh: inactive; UCH37 inh: inactive; CTSL1 counter: inactive

Results for COC1=CC2(O)CCCC2=CC1=O (centres undefined) ?
GSTO1 inh: inactive; HKDC1 inhibitor: inactive; TDP2 inh: inactive; PAD4 inh: inactive; UCH37 inh: 30; CTSL1 counter: inactive

What do the screens show for `Oc1cc2c(cc1O)C1c3ccc(O)c(O)c3OCC1(O)C2` (centres undefined)?
GSTO1 inh: 49; HKDC1 inhibitor: inactive; TDP2 inh: inactive; PAD4 inh: inactive; UCH37 inh: inactive; CTSL1 counter: inactive

Results for COc1ccc(NC(=O)c2cc3cccc(OC)c3oc2=Nc2ccc(C(=O)O)cc2)cc1OC ?
HKDC1 inhibitor: inactive; TDP2 inh: inactive; UCH37 inh: 24
